Tests used:
Assay type in all cases: functional
Settings in all cases: read-out: DIZ
[1] = tested on: Aspergillus terreus; assay: Antifungal activity against Aspergillus terreus at 12.5 ug/ml after 72 hrs by well plate method
Method in brief: (§1)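 Sabouraud agar: peptone 10 g, glucose 40 g, agar 20 g per litre water, pH 5.7. Spore suspension made from a loopful of fungus in 3 mL normal saline and lawned on 20 mL agar per dish. Excess decanted, plates dried 1 h at 37 °C. Wells punched and loaded with compound in DMSO (6.25 or 12.5 μg/mL). DMSO control. Triplicate plates held at 25 °C for 72 h. Inhibition zone diameter measured. A. terreus strain NCIM 1325.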

[2] = tested on: Staphylococcus aureus; assay: Antibacterial activity against Staphylococcus aureus at 6.25 ug/ml after 24 to 48 hrs by well plate diffusion method
Method in brief: (§2)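 Agar well diffusion: 15-20 mL agar per dish, plates dried 1 h at 37 ± 2 °C in laminar flow, then seeded. Wells cut with an agar punch, each loaded with compound dissolved in DMSO (6.25 or 12.5 μg/mL). DMSO solvent control, ciprofloxacin standard. Plates in triplicate, incubated 37 ± 2 °C for 24–48 h. Inhibition zone diameter read in mm, with SD.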

[3] = tested on: Aspergillus terreus; assay: Antifungal activity against Aspergillus terreus at 6.25 ug/ml after 72 hrs by well plate method; method in brief: as §1
[4] = tested on: Aspergillus niger; assay: Antifungal activity against Aspergillus niger at 12.5 ug/ml after 72 hrs by well plate method
[5] = tested on: Aspergillus niger; assay: Antifungal activity against Aspergillus niger at 6.25 ug/ml after 72 hrs by well plate method
[6] = tested on: Penicillium sp.; assay: Antifungal activity against Penicillium sp. at 12.5 ug/ml after 72 hrs by well plate method
[7] = tested on: Penicillium sp.; assay: Antifungal activity against Penicillium sp. at 6.25 ug/ml after 72 hrs by well plate method
[8] = tested on: Staphylococcus aureus; assay: Antibacterial activity against Staphylococcus aureus at 12.5 ug/ml after 24 to 48 hrs by well plate diffusion method; method in brief: as §2
[9] = tested on: Salmonella sp.; assay: Antibacterial activity against Salmonella sp. at 12.5 ug/ml after 24 to 48 hrs by well plate diffusion method; method in brief: as §2
[10] = tested on: Escherichia coli; assay: Antibacterial activity against Escherichia coli at 12.5 ug/ml after 24 to 48 hrs by well plate diffusion method; method in brief: as §2
[11] = tested on: Xanthomonas sp.; assay: Antibacterial activity against Xanthomonas sp. at 12.5 ug/ml after 24 to 48 hrs by well plate diffusion method; method in brief: as §2
[12] = tested on: Aspergillus flavus; assay: Antifungal activity against Aspergillus flavus at 12.5 ug/ml after 72 hrs by well plate method
[13] = tested on: Escherichia coli; assay: Antibacterial activity against Escherichia coli at 6.25 ug/ml after 24 to 48 hrs by well plate diffusion method; method in brief: as §2
[14] = tested on: Salmonella sp.; assay: Antibacterial activity against Salmonella sp. at 6.25 ug/ml after 24 to 48 hrs by well plate diffusion method; method in brief: as §2
[15] = tested on: Xanthomonas sp.; assay: Antibacterial activity against Xanthomonas sp. at 6.25 ug/ml after 24 to 48 hrs by well plate diffusion method; method in brief: as §2

| SMILES | zone of inhibition at 12.5 µg/mL [1] [mm] | zone of inhibition at 6.25 µg/mL [2] [mm] | zone of inhibition at 6.25 µg/mL [3] [mm] | zone of inhibition at 12.5 µg/mL [4] [mm] | zone of inhibition at 6.25 µg/mL [5] [mm] | zone of inhibition at 12.5 µg/mL [6] [mm] | zone of inhibition at 6.25 µg/mL [7] [mm] | zone of inhibition at 12.5 µg/mL [8] [mm] | zone of inhibition at 12.5 µg/mL [9] [mm] | zone of inhibition at 12.5 µg/mL [10] [mm] | zone of inhibition at 12.5 µg/mL [11] [mm] | zone of inhibition at 12.5 µg/mL [12] [mm] | zone of inhibition at 6.25 µg/mL [13] [mm] | zone of inhibition at 6.25 µg/mL [14] [mm] | zone of inhibition at 6.25 µg/mL [15] [mm] |
| --- | --- | --- | --- | --- | --- | --- | --- | --- | --- | --- | --- | --- | --- | --- | --- |
| Fc1ccc(-c2cc(-c3nc4ccccc4[nH]3)c3cc(Cl)ccc3n2)cc1 | 14 | 12 | 13 | 12 | 10 | 18 | 16 | 13 | 9 | 13 | 10 | – | – | – | – |
| Fc1ccc(-c2cc(-c3nc4ccc(Cl)cc4[nH]3)c3cc(Cl)ccc3n2)cc1 | 9 | 16 | 9 | 10 | – | 17 | 12 | 16 | 13 | 12 | 10 | 17 | 12 | 10 | – |
| Fc1ccc(-c2cc(-c3nc4ncccc4[nH]3)c3cc(Cl)ccc3n2)cc1 | 15 | 14 | 9 | 14 | 12 | 13 | – | 18 | 20 | 16 | 16 | 10 | 16 | 9 | 15 |
| Fc1ccc(-c2cc(-c3nc4ccc(Cl)cc4[nH]3)c3cc(F)ccc3n2)cc1 | 14 | 12 | 10 | 10 | – | 17 | 15 | 12 | 11 | 11 | 12 | 10 | 10 | – | 11 |
| Fc1ccc(-c2cc(-c3nc4ccc(F)cc4[nH]3)c3cc(F)ccc3n2)cc1 | 9 | 12 | 10 | 17 | 10 | 13 | 13 | 12 | 13 | 16 | 14 | – | 16 | 9 | – |
| Fc1ccc(-c2cc(-c3nc4ccc(F)cc4[nH]3)c3ccccc3n2)cc1 | 12 | 10 | 12 | 14 | – | 15 | 12 | 16 | 11 | 11 | 13 | 14 | 10 | 10 | – |
| O=C(O)c1cn(C2CC2)c2cc(N3CCNCC3)c(F)cc2c1=O [CIPROFLOXACIN] | – | 18 | – | – | – | – | – | 20 | 31 | – | 22 | – | – | 19 | 18 |

Source: ChEMBL document CHEMBL2040711, “Synthesis, characterization and antimicrobial studies of some new quinoline incorporated benzimidazole derivatives” (2012)
